Experimental data from ChEMBL document CHEMBL4265950, “Discovery of furyl/thienyl β-carboline derivatives as potent and selective PDE5 inhibitors with excellent vasorelaxant effect” (Eur J Med Chem, 2018).

What was measured:
[1] = molecular target: T1, cGMP-specific 3',5'-cyclic phosphodiesterase (Homo sapiens, UniProt O76074); test: Inhibition of full length recombinant human N-terminal GST-tagged PDE5A1 expressed in baculovirus infected sf9 cells using FAM-cyclic-3',5-GMP as substrate after 1 hr by fluorescence polarization assay
[2] = molecular target: T1, cGMP-specific 3',5'-cyclic phosphodiesterase; test: Inhibition of full length recombinant human N-terminal GST-tagged PDE5A1 expressed in baculovirus infected sf9 cells at 100 nM using FAM-cyclic-3',5-GMP as substrate after 1 hr by fluorescence polarization assay relative to control
How it was run: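 Single-point test at 100 nM, reported as percent inhibition. Human PDE5 at 15 ng/mL with 100 nM FAM-cGMP in MOPS pH 7.5 buffer (MgCl2, EDTA, BSA, DTT), 1% DMSO final, 60 min at 25 °C. Binding agent added for 1 h, then fluorescence polarization read at […] nm.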

[3] = molecular target: Dual specificity calcium/calmodulin-dependent 3',5'-cyclic nucleotide phosphodiesterase 1A (Homo sapiens, UniProt P54750); test: Inhibition of full length recombinant human N-terminal GST-tagged PDE1A expressed in baculovirus infected sf9 cells using FAM-cyclic-3',5-AMP as substrate after 1 hr by fluorescence polarization assay
Dual specificity calcium/calmodulin-dependent 3',5'-cyclic nucleotide phosphodiesterase 1A, sequence (P54750 whole entry, canonical isoform): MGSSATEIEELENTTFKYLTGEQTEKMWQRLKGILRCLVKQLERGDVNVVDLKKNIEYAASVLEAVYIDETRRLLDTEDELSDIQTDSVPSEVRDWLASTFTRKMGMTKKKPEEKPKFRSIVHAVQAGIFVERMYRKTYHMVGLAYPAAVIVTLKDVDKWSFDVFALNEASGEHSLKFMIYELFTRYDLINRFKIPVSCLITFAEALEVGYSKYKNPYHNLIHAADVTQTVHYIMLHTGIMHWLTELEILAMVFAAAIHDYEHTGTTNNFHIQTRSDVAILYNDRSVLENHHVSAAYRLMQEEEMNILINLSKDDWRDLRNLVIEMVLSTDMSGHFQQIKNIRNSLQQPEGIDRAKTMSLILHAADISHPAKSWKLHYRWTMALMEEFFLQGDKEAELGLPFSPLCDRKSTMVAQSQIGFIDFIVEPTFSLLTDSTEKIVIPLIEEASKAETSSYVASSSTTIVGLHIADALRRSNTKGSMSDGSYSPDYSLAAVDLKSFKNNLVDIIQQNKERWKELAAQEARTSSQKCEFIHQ
How it was run: (§1)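 Fluorescence polarization assay run at 25 °C for 60 min in 40 mM MOPS pH 7.5, 0.5 mM EDTA, 15 mM MgCl2, 0.15 mg/mL BSA, 1 mM DTT, 0.05% ProClin 200. Contained 15 ng/mL PDE isoform and 100 nM FAM-cGMP or FAM-cAMP according to isoform, with 1% DMSO final. Binding agent added for 1 h at 25 °C; read at […] nm. IC50 from normalized nonlinear dose-response fit.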

[4] = molecular target: cGMP-dependent 3',5'-cyclic phosphodiesterase (Homo sapiens, UniProt O00408); test: Inhibition of recombinant human N-terminal FLAG-tagged PDE2A (2 to 941 residues) expressed in baculovirus infected sf9 cells using FAM-cyclic-3',5-AMP as substrate after 1 hr by fluorescence polarization assay; how it was run: as §1
[5] = molecular target: cGMP-inhibited 3',5'-cyclic phosphodiesterase 3B (Homo sapiens, UniProt Q13370); test: Inhibition of recombinant human N-terminal GST-tagged PDE3B (592 to end residues) expressed in baculovirus infected sf9 cells using FAM-cyclic-3',5-AMP as substrate after 1 hr by fluorescence polarization assay; how it was run: as §1
cGMP-inhibited 3',5'-cyclic phosphodiesterase 3B, sequence (Q13370 whole entry): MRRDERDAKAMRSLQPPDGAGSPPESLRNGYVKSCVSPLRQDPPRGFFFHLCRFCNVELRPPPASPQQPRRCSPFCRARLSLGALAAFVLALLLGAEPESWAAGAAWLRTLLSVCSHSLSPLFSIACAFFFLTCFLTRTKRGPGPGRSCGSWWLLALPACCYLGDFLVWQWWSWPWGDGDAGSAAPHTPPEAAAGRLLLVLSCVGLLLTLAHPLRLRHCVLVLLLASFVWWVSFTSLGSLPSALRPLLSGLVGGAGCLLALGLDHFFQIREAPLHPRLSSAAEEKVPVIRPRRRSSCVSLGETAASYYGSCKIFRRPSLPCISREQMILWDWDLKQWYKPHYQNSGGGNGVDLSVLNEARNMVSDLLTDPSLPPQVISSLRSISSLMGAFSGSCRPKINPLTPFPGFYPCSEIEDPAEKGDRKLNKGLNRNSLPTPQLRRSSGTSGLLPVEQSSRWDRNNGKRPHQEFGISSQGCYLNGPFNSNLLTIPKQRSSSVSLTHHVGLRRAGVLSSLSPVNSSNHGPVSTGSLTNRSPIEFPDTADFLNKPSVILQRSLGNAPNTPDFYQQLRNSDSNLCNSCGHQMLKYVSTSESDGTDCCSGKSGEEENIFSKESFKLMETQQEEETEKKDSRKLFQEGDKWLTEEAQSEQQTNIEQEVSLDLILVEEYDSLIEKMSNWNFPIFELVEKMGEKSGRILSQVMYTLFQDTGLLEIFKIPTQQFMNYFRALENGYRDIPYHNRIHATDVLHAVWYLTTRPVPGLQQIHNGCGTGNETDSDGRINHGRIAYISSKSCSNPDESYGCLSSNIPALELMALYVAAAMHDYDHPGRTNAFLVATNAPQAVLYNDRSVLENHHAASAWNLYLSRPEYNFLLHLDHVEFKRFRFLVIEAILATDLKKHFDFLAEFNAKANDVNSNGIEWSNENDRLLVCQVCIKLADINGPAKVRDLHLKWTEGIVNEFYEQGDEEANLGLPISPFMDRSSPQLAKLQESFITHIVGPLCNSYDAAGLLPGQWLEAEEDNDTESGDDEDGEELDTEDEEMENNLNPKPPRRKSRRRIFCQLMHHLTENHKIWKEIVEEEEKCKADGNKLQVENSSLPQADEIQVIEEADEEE

[6] = molecular target: 3',5'-cyclic-AMP phosphodiesterase 4A (Homo sapiens, UniProt P27815); test: Inhibition of full length recombinant human N-terminal GST-tagged PDE4A1A expressed in baculovirus infected sf9 cells using FAM-cyclic-3',5-AMP as substrate after 1 hr by fluorescence polarization assay
3',5'-cyclic-AMP phosphodiesterase 4A, sequence (P27815 whole entry): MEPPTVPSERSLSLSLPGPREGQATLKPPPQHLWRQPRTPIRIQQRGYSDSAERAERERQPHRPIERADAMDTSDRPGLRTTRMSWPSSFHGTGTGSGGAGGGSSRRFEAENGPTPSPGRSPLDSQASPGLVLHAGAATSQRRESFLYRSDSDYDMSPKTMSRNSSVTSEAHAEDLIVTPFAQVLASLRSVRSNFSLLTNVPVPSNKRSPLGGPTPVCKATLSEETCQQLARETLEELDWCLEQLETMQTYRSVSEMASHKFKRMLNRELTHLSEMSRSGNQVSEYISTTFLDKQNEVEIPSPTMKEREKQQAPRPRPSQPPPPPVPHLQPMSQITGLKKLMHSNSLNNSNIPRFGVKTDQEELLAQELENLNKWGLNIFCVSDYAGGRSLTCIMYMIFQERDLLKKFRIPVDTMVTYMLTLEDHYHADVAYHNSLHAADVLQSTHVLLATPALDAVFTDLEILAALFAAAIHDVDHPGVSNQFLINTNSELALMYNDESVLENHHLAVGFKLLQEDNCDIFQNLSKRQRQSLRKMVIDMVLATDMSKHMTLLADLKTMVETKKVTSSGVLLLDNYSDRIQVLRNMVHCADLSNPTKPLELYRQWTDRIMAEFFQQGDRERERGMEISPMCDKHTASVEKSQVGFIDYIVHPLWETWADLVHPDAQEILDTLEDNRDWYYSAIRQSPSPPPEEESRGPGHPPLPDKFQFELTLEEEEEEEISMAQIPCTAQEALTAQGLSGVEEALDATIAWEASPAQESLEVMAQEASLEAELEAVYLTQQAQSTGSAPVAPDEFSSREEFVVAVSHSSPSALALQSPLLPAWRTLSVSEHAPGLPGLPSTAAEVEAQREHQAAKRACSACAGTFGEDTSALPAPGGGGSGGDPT

[7] = molecular target: Cone cGMP-specific 3',5'-cyclic phosphodiesterase subunit alpha' (Homo sapiens, UniProt P51160); test: Inhibition of full length recombinant human N-terminal GST-tagged PDE6C expressed in baculovirus infected sf9 cells using […] as substrate after 1 hr by fluorescence polarization assay
Cone cGMP-specific 3',5'-cyclic phosphodiesterase subunit alpha', sequence (P51160 whole entry): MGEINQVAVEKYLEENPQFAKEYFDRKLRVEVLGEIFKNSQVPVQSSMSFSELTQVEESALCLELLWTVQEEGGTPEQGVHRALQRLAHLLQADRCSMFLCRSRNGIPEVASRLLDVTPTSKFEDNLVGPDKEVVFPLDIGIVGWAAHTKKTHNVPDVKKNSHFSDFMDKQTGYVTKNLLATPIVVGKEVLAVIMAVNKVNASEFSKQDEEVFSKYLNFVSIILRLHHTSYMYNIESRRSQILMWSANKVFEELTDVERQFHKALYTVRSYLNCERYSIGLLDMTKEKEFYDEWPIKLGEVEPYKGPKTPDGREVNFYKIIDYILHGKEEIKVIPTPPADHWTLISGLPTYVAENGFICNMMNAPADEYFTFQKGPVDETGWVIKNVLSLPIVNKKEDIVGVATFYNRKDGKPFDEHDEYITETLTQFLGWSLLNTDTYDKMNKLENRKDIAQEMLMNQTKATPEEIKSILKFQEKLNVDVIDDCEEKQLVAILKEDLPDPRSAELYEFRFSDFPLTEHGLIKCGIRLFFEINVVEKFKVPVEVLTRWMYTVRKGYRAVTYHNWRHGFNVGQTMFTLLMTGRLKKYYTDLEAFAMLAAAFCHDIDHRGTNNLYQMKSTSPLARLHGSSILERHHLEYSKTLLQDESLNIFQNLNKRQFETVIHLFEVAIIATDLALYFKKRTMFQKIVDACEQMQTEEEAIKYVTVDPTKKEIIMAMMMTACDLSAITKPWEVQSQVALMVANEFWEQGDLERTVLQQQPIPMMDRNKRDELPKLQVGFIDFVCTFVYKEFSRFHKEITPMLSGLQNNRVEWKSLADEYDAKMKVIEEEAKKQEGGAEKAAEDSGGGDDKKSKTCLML

Homo sapiens [8] = organism: Homo sapiens; test: Selectivity index, ratio of IC50 for inhibition of full length recombinant human N-terminal GST-tagged PDE6C expressed in baculovirus infected sf9 cells to IC50 for inhibition of full length recombinant human N-terminal GST-tagged PDE5A1 expressed in baculovirus infected sf9 cells
[9] = molecular target: Dual 3',5'-cyclic-AMP and -GMP phosphodiesterase 11A (Homo sapiens, UniProt Q9HCR9); test: Inhibition of full length recombinant human N-terminal GST-tagged PDE11A4 expressed in baculovirus infected sf9 cells using FAM-cyclic-3',5-AMP as substrate after 1 hr by fluorescence polarization assay
[10] = molecular target: High affinity 3',5'-cyclic-AMP phosphodiesterase 7A (Homo sapiens, UniProt Q13946); test: Inhibition of recombinant human N-terminal GST-tagged PDE7A (122 to end residues) expressed in baculovirus infected sf9 cells using FAM-cyclic-3',5-AMP as substrate after 1 hr by fluorescence polarization assay; how it was run: as §1
High affinity 3',5'-cyclic-AMP phosphodiesterase 7A, sequence (Q13946 whole entry): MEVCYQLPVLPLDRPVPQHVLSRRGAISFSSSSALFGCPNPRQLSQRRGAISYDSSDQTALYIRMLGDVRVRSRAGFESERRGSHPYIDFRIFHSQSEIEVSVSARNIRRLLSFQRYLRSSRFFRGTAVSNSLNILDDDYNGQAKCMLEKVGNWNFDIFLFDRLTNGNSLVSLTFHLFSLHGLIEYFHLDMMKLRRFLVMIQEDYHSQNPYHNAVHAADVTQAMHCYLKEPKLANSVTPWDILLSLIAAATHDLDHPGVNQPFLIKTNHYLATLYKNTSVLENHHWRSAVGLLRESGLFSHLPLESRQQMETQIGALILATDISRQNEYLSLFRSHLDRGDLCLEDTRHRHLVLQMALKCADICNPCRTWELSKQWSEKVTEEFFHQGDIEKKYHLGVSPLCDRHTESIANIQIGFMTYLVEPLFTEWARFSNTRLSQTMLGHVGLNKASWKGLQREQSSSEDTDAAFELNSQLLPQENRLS

[11] = molecular target: High affinity cAMP-specific and IBMX-insensitive 3',5'-cyclic phosphodiesterase 8A (Homo sapiens, UniProt O60658); test: Inhibition of full length recombinant human N-terminal GST-tagged PDE8A1 expressed in baculovirus infected sf9 cells using FAM-cyclic-3',5-AMP as substrate after 1 hr by fluorescence polarization assay; how it was run: as §1
[12] = molecular target: High affinity cGMP-specific 3',5'-cyclic phosphodiesterase 9A (Homo sapiens, UniProt O76083); test: Inhibition of full length recombinant human N-terminal GST-tagged PDE9A2 expressed in baculovirus infected sf9 cells using […] as substrate after 1 hr by fluorescence polarization assay; how it was run: as §1
[13] = molecular target: cAMP and cAMP-inhibited cGMP 3',5'-cyclic phosphodiesterase 10A (Homo sapiens, UniProt Q9Y233); test: Inhibition of recombinant human N-terminal GST-tagged PDE10A1 (2 to 789 residues) expressed in baculovirus infected sf9 cells using FAM-cyclic-3',5-AMP as substrate after 1 hr by fluorescence polarization assay; how it was run: as §1
cAMP and cAMP-inhibited cGMP 3',5'-cyclic phosphodiesterase 10A, sequence (Q9Y233 whole entry, the tested form may be a part): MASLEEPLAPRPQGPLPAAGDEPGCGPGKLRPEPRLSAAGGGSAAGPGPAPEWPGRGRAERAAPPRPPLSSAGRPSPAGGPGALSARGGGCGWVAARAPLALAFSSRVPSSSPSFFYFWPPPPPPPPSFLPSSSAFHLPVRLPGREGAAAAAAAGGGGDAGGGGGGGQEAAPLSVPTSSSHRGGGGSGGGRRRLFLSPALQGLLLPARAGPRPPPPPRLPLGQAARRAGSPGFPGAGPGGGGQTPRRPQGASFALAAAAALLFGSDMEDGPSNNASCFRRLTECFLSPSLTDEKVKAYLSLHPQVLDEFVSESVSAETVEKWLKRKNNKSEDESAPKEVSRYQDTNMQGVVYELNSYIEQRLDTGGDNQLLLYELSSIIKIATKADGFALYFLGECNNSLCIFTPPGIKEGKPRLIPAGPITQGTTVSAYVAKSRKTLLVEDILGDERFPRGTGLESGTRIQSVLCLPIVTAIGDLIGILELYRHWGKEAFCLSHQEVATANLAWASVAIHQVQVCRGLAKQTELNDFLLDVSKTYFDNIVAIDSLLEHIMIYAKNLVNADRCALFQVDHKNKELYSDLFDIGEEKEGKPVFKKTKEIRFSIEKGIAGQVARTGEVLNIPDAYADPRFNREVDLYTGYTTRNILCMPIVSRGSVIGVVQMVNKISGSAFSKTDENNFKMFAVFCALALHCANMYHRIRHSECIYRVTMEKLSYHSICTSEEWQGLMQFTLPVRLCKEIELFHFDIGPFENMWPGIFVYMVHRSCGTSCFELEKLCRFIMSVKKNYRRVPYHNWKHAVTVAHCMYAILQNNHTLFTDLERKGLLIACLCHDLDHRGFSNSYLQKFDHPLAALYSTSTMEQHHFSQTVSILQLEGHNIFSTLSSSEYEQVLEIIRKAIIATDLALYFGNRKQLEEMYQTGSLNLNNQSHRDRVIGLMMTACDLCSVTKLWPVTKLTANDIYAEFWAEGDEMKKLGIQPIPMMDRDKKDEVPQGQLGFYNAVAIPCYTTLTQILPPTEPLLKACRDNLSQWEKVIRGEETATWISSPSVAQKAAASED

Homo sapiens [14] = organism: Homo sapiens; test: Selectivity index, ratio of IC50 for inhibition of full length recombinant human N-terminal GST-tagged PDE11A4 expressed in baculovirus infected sf9 cells to IC50 for inhibition of full length recombinant human N-terminal GST-tagged PDE5A1 expressed in baculovirus infected sf9 cells
Homo sapiens [15] = organism: Homo sapiens; test: Selectivity index, ratio of IC50 for inhibition of recombinant human N-terminal GST-tagged PDE7A (122 to end residues) expressed in baculovirus infected sf9 cells to IC50 for inhibition of full length recombinant human N-terminal GST-tagged PDE5A1 expressed in baculovirus infected sf9 cells
Homo sapiens [16] = organism: Homo sapiens; test: Selectivity index, ratio of IC50 for inhibition of full length recombinant human N-terminal GST-tagged PDE8A1 expressed in baculovirus infected sf9 cells to IC50 for inhibition of full length recombinant human N-terminal GST-tagged PDE5A1 expressed in baculovirus infected sf9 cells
Homo sapiens [17] = organism: Homo sapiens; test: Selectivity index, ratio of IC50 for inhibition of full length recombinant human N-terminal GST-tagged PDE9A2 expressed in baculovirus infected sf9 cells to IC50 for inhibition of full length recombinant human N-terminal GST-tagged PDE5A1 expressed in baculovirus infected sf9 cells
Homo sapiens [18] = organism: Homo sapiens; test: Selectivity index, ratio of IC50 for inhibition of recombinant human N-terminal GST-tagged PDE10A1 (2 to 789 residues) expressed in baculovirus infected sf9 cells to IC50 for inhibition of full length recombinant human N-terminal GST-tagged PDE5A1 expressed in baculovirus infected sf9 cells
[19] = Stability of the compound in PDE5 enzyme assay condition at 100 uM by HPLC analysis; type: ADME
[20] = molecular target: cGMP-specific 3',5'-cyclic phosphodiesterase (Rattus norvegicus) (UniProt O54735); test: (§2) Inhibition of PDE5 in Wistar rat mesentric arteries assessed as inhibition of phenylephrine-induced contraction by measuring increase in acetylcholine-induced vasorelaxation by pressure myographic method
How it was run: (§3)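 Third-order rat mesenteric arteries (110–150 µm), 3–4 mm unbranched segments, cannulated in PSS (pH 7.4, 95% O2/5% CO2). Equilibrated 35 min while pressure was stepped 10→60 mmHg. Checked with 120 mM KCl and acetylcholine, then constricted with 20 µM phenylephrine (norepinephrine in text) and given compounds cumulatively. Ca²⁺-free PSS set maximal dilation. Outer diameter recorded as % relaxation; EC50 from normalized nonlinear fit.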

[21] = molecular target: cGMP-specific 3',5'-cyclic phosphodiesterase (Rattus norvegicus, UniProt O54735); test: as §2; how it was run: as §3

| IC50 [1] [µM] | inhibition [2] [%] | IC50 [3] [µM] | IC50 [4] [µM] | IC50 [5] [µM] | IC50 [6] [µM] | IC50 [7] [µM] | IC50 [9] [µM] | IC50 [10] [µM] | IC50 [11] [µM] | IC50 [12] [µM] | IC50 [13] [µM] | Stability [19] | percent relaxation [20] | Compound | Ratio IC50 (Homo sapiens [8]) | Ratio IC50 (Homo sapiens [14]) | Ratio IC50 (Homo sapiens [15]) | Ratio IC50 (Homo sapiens [16]) | Ratio IC50 (Homo sapiens [17]) | Ratio IC50 (Homo sapiens [18]) | also measured |
| --- | --- | --- | --- | --- | --- | --- | --- | --- | --- | --- | --- | --- | --- | --- | --- | --- | --- | --- | --- | --- | --- |
| 0.00387 | 97.8 | > 20 | > 20 | > 20 | > 10 | > 1 | 0.272 | > 4 | > 4 | > 4 | > 4 | Stable | Dose-dependent effect | CCc1ccc([C@@H]2c3[nH]c4ccccc4c3C[C@@H]3C(=O)N(C)CC(=O)N23)s1 | > 258 | 70 | > 1000 | > 1000 | > 1000 | > 1000 | EC50 [21]: 0.03 µM |
| 0.00292 | 99.5 | > 20 | > 20 | > 20 | > 10 | 0.127 | > 1 | > 3 | > 3 | > 3 | > 3 | Stable | Dose-dependent effect | CCc1ccc([C@@H]2c3[nH]c4ccccc4c3C[C@H]3C(=O)N(CC)C(=O)N23)o1 | 43 | > 342 | > 1000 | > 1000 | > 1000 | > 1000 | EC50 [21]: 0.063 µM |
